We go through three molecules from article PMC5349769 (ACS chemical neuroscience, 2015).

The target of one experiment is DAT (Rattus norvegicus, UniProt P23977). The experiment is described as follows: Inhibition of [3H]dopamine reuptake at DAT in rat caudate synaptosomes. The format is biochemical. The conditions noted are these: for efficacy as inhibitor of reuptake at DAT: dose-response, Figure 1A; for EC50: read-out: EC50, DAT uptake inhibition.
In a further experiment the target is NET (Rattus norvegicus, UniProt Q63380). The experiment can be described thus: Inhibition of [3H]norepinephrine reuptake at NET in rat brain synaptosomes. The format is biochemical. Conditions: for efficacy as inhibitor of reuptake at NET: dose-response, Figure 1B.
Sequence of NET (Q63380 1-617): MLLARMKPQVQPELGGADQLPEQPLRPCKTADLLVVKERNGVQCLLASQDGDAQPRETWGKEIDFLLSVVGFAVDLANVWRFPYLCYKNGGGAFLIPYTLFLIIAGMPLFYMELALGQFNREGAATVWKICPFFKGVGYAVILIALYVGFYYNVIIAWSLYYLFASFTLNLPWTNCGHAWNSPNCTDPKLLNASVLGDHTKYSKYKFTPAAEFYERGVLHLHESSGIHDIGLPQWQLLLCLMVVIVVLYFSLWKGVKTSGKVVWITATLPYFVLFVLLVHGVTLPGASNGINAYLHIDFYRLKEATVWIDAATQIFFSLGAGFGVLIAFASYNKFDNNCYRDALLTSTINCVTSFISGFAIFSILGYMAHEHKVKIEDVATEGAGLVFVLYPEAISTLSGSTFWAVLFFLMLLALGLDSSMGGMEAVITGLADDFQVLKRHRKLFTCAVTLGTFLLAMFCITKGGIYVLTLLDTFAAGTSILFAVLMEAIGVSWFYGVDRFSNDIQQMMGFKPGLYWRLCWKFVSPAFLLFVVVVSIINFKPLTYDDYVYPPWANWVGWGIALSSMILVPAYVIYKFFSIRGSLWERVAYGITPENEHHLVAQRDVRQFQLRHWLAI
A further experiment concerns the target SERT (Rattus norvegicus, UniProt P31652). The experiment can be described thus: Inhibition of [3H]serotonin reuptake at SERT in rat brain synaptosomes. The format is biochemical. The conditions noted are these: 5 nM [3H]serotonin, data not shown. Put shortly: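 Synaptosomes prepared from rat whole brain minus caudate and cerebellum after CO2 euthanasia. Uptake began by adding tissue suspension to Krebs-phosphate buffer, pH 7.4, containing 0.05 mM pargyline, BSA, ascorbic acid, test compound and 5 nM [3H]serotonin. Unlabeled blockers of competing transporters were included. The assay ended by rapid vacuum filtration through GF/B filters, and retained radioactivity was measured by scintillation counting.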

Experiment [1] has as its system intracranial self-stimulation (medial forebrain bundle). Conditions: rats; racemate, earlier report ref 15; cited from earlier work.
Experiment [2] shares this test system. The experiment is described as follows: Intracranial self-stimulation. The format is in vivo, rat. The conditions noted are these: rats, i.p.
Setting [3] is: ratio of reuptake inhibition potencies.

A value given as a limit tells only on which side of the number the result lay.

Sequence of DAT (P23977 whole entry): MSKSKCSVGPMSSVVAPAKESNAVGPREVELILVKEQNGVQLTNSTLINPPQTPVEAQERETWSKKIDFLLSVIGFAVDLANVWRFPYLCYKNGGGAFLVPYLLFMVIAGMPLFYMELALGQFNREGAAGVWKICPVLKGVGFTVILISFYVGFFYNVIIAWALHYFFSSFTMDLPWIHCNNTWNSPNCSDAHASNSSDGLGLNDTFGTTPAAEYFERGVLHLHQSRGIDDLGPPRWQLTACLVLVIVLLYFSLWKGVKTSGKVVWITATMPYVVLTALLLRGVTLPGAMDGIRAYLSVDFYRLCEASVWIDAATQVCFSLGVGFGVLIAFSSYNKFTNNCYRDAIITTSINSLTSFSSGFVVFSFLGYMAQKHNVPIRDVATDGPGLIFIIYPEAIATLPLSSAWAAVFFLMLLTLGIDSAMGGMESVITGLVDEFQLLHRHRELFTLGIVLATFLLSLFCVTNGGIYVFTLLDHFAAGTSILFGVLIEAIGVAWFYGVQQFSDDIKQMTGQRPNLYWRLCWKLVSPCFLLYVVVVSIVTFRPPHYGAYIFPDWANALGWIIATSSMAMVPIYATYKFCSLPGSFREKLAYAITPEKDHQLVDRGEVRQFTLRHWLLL
Sequence of SERT (P31652 whole entry): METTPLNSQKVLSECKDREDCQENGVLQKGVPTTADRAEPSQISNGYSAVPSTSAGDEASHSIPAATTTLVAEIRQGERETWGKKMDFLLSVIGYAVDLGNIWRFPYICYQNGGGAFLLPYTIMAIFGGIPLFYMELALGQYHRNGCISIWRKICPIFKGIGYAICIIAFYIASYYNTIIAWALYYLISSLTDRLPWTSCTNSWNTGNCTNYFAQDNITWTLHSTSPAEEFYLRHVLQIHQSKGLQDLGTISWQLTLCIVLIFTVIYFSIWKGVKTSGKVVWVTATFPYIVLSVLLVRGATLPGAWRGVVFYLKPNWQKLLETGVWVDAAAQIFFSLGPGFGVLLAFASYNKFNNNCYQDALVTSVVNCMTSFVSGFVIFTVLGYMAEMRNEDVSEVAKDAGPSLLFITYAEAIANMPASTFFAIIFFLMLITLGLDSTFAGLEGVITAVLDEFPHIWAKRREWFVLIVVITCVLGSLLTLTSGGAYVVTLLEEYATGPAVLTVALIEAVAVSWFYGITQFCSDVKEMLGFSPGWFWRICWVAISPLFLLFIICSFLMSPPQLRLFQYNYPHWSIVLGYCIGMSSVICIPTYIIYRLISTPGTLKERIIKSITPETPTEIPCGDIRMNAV

Regarding `CCCC(C(=O)c1ccc2c(c1)OCO2)N1CCCC1` (racemic) [(±)MDPV (3), methylenedioxypyrovalerone], on DAT, the “efficacy as inhibitor of reuptake at DAT” value is reported as “fully efficacious” and the EC50 is 4.85 nM. Besides, the “efficacy as inhibitor of reuptake at NET” value on NET was “fully efficacious”. Besides, at SERT, the “concentration up to which reuptake of [3H]serotonin at SERT was not inhibited” value is above 10 µM. Moreover, in experiment [1], the “doses producing significant facilitation of ICSS” value is reported as at least 0.32 mg/kg.
With `CCC[C@H](C(=O)c1ccc2c(c1)OCO2)N1CCCC1.Cl` [R(−)MDPV (3R), R(−)-Methylendioxypyrovalerone Hydrochloride], the EC50 at DAT worked out at 383 nM. Besides, in experiment [2] (up to 10 mg/kg), the “dose without effect on ICSS relative to the lowest effective dose of S(+)MDPV” value was above 100 fold.
Regarding `CCC[C@@H](C(=O)c1ccc2c(c1)OCO2)N1CCCC1.Cl` [S(+)MDPV (3S), S(+)-Methylendioxypyrovalerone Hydrochloride], on DAT, the “efficacy as inhibitor of reuptake at DAT” value is “fully efficacious” and the EC50 was 2.13 nM. For the same molecule, at DAT (setting [3]), the “fold more potent as reuptake inhibitor than R(−)MDPV at DAT” value is “approximately 200 fold” and the “fold more potent than cocaine at DAT” value was 100 fold. In addition, on DAT (reuptake inhibition), the “potency relative to the racemate at DAT” value is “approximately twice as potent”. For the same molecule, the “efficacy as inhibitor of reuptake at NET” value on NET is “fully efficacious”. Moreover, at NET (setting [3]), the “fold more potent as reuptake inhibitor than R(−)MDPV at NET” value is reported as around 80 fold and the “fold more potent than cocaine at NET” value worked out at 40 fold. For the same molecule, the “potency relative to the racemate at NET” value at NET (reuptake inhibition) is “approximately twice as potent”. The “effect on ICSS relative to vehicle, posthoc analysis” value in experiment [2] (doses of 0.32 and 1.0 mg/kg, one-way ANOVA, Dunnett's posthoc) is given as “significantly facilitated ICSS”. Further, the “effect on ICSS frequency–rate curve (%MCR)” value in experiment [2] (S(+)MDPV 0.32 mg/kg, R(−)MDPV 3.2 mg/kg, Figure 2B,C) is “leftward shift in the ICSS frequency–rate curve”.
